pEC50, pIC50: −log10 of the molar value. Activity calls are given as the source filed them. The rule behind the calls is not given here.
How the values were obtained:
Homo sapiens = species on record: Homo sapiens; assay: Selectivity index, ratio of IC50 for inhibition of human COX1 to IC50 for inhibition of human COX2
C6 [1] = assay: Cytotoxicity against rat C6 cells assessed as reduction in cell viability after 24 hrs by MTT assay; type: cell-based; conditions: C6, 24 h
Procedure, shortened: (§1)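 C6 or BV2 cells seeded at 1–5×10^5 per well; after 12 h exposed to 0, 6.25, 12.5, 25, 50 or 100 μM (final, DMSO <0.4%) for 24 h. MTT added for 4 h, dissolved in DMSO, read at 570 nm. IC50 as mean of three independent experiments run in triplicate.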

BV-2 [2] = assay: Cytotoxicity against mouse BV-2 cells assessed as reduction in cell viability after 24 hrs by MTT assay; type: cell-based; conditions: BV-2, 24 h; procedure, shortened: as §1
C6 [3] = assay: Inhibition of LPS-induced NO production in rat C6 cells incubated for 24 hrs by Griess reagent based assay; type: functional, cell-based; conditions: C6, 24 h
Procedure, shortened: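 C6 cells at 5×10^5 cells/mL, LPS 10 μg/mL plus compound at 2.5–40 μM final for 24 h. Nitrite measured with Griess reagent at 540 nm against a NaNO2 standard; IC50 from three repeats.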

[4] = Inhibition of LPS-induced NO production in mouse BV-2 cells incubated for 24 hrs by Griess reagent based assay; type: functional, cell-based; conditions: BV-2, 24 h
Procedure, shortened: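 BV2 cells at 5×10^5 cells/mL, LPS 1 μg/mL plus compound at 2.5–40 μM final for 24 h. Supernatant nitrite measured with Griess reagent for 15 min at room temperature in the dark, 540 nm, against a NaNO2 standard curve; IC50 from three repeats.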

[5] = Antioxidant activity assessed as DPPH radical scavenging activity incubated for 30 mins; type: functional
Procedure, shortened: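 Compound in ethanol at 2.5–40 μM final, mixed 1:1 with 700 μmol/L ethanolic DPPH; 30 min in the dark at room temperature, absorbance at 515 nm. Serotonin used as standard; EC50 from three independent experiments.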

BV-2 [6] = assay: Inhibition of LPS-induced TNFalpha production in mouse BV-2 cells after 24 hrs by ELISA; type: functional, cell-based; conditions: dose 10-40 µM
Procedure, shortened: (§2)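 BV2 cells at 5×10^5 cells/mL stimulated with LPS 1 μg/mL; compound at 10, 20 or 40 μM final for 24 h, DMSO in blanks. Supernatant TNF-α and IL-10 measured by sandwich ELISA and PGE2 by competitive ELISA, OD at 450 nm; at least three independent experiments.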

C6 [7] = assay: Inhibition of LPS-induced TNFalpha production in rat C6 cells after 24 hrs by ELISA; type: functional, cell-based; conditions: dose 10-40 µM
Procedure, shortened: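 C6 cells at 5×10^5 cells/mL stimulated with LPS 10 μg/mL; compound at 10, 20 or 40 μM final for 24 h. Supernatant TNF-α measured by sandwich ELISA at 450 nm; at least three independent experiments.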

BV-2 [8] = assay: Antiinflammatory activity against LPS-induced mouse BV-2 cells assessed as increase in IL-10 production at 40 uM after 24 hrs by ELISA; type: functional, cell-based; procedure, shortened: as §2
BV-2 [9] = assay: Antiinflammatory activity against LPS-induced mouse BV-2 cells assessed as decrease in INOS protein expression at 40 uM after 24 hrs by Western blot analysis relative to control; type: functional; parameters: scale not given: the % may be the effect or the level left
Procedure, shortened: (§3)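 BV2 cells in DMEM with 10% FBS; LPS 1 μg/mL plus compound at 10, 20 or 40 μM final for 24 h. Lysates in RIPA with 1 mM PMSF; 30 μg protein on 8% SDS-PAGE and blotted for iNOS and COX-2, GAPDH as reference; ECL detection and densitometry; at least three independent experiments.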

BV-2 [10] = assay: Antiinflammatory activity against LPS-induced mouse BV-2 cells assessed as decrease in COX2 protein expression at 40 uM after 24 hrs by Western blot analysis; type: functional, cell-based; procedure, shortened: as §3
BV-2 [11] = assay: Antiinflammatory activity against LPS-induced mouse BV-2 cells assessed as decrease in ROS production at 10 to 40 uM after 6 hrs by DCFH-DA fluorescence probe based flow cytometric analysis; type: functional, cell-based; conditions: dose 10-40 µM
Procedure, shortened: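 BV2 cells with LPS 1 μg/mL and compound at 10, 20 or 40 μM for 6 h, then DCFH-DA 20 μM final for 30 min at 37 °C. Washed in cold PBS and read by flow cytometry, excitation 485 nm and emission 530 nm.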

C6 [12] = assay: Antiinflammatory activity against LPS-induced rat C6 cells assessed as decrease in GFAP protein expression at 20 uM after 24 hrs by DAPI staining based confocal laser microscopic method; type: functional, cell-based
Procedure, shortened: (§4)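 Cells on glass slides with compound at 20 μM final for 24 h: C6 with LPS 10 μg/mL stained for GFAP, BV2 with LPS 1 μg/mL stained for Iba-1. Fixed in 4% paraformaldehyde, blocked in 1% BSA/0.3% Triton X-100, primary antibody 1:100 overnight at 4 °C, secondary 1:200, DAPI mount, confocal imaging. Intensity given as % of LPS group, n = 3.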

BV-2 [13] = assay: Antiinflammatory activity against LPS-induced mouse BV-2 cells assessed as decrease in iba-1 protein expression at 20 uM after 24 hrs by DAPI staining based confocal laser microscopic method; type: functional, cell-based; procedure, shortened: as §4
[14] = target: Prostaglandin G/H synthase 2 (Homo sapiens) (UniProt P35354); assay: Inhibition of human COX2 assessed as reduction in PGF2alpha formation using arachidonic acid as substrate incubated for 10 mins by ELISA
Prostaglandin G/H synthase 2 (Homo sapiens), sequence (P35354 whole entry, looked up): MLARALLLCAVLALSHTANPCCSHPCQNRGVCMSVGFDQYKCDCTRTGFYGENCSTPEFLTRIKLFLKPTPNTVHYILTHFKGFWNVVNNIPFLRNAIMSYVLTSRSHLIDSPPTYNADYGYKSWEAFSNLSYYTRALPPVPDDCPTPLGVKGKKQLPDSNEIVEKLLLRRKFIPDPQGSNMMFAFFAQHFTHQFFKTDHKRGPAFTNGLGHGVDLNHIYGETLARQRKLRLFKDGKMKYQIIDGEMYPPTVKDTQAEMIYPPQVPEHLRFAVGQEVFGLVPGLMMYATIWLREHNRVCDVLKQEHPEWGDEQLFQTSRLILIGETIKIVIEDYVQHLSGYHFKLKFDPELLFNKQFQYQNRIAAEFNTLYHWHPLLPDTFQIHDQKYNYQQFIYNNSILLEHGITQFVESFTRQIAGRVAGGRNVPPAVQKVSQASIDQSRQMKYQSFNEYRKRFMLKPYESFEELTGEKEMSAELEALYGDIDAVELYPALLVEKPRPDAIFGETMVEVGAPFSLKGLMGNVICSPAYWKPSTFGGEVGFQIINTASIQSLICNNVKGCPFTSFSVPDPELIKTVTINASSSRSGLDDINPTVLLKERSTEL

[15] = target: Prostaglandin G/H synthase 1 (Homo sapiens) (UniProt P23219); assay: Inhibition of human COX1 assessed as reduction in PGF2alpha formation using arachidonic acid as substrate incubated for 10 mins by ELISA
[16] = Induction of apoptosis in LPS-induced hippocampal neuroinflammatory Kunming mouse model at 50 mg/kg, ip administered bid for 6 days by Nissl staining based microscopic method; type: organism-based; conditions: in vivo, 144 h, time 6 day
Procedure, shortened: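 Male Kunming mice (8 weeks, 20–25 g, n = 10/group) were anaesthetised with i.p. chloral hydrate, then given LPS (3 μL of 10 mg/mL) into the lateral ventricle at 0.5 μL/min; sham mice received 3 μL saline. Compound was then given i.p. at 50 mg/kg in saline with 1% methyl cellulose for six consecutive days. Behaviour and deaths were recorded, and hippocampal slices were Nissl-stained.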

[17] = Half life in Sprague-Dawley rat at 50 mg/kg, ip up to 24 hrs by LC-MS analysis; type: ADME, organism-based; conditions: in vivo
Procedure, shortened: (§5)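 Male Sprague-Dawley rats, six per group, single 50 mg/kg intraperitoneal dose; parameters derived by non-compartmental analysis using the linear trapezoidal method; mean ± SD, n = 6.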

[18] = Tmax in Sprague-Dawley rat at 50 mg/kg, ip up to 24 hrs by LC-MS analysis; type: ADME, organism-based; conditions: in vivo; procedure, shortened: as §5
[19] = Cmax in Sprague-Dawley rat at 50 mg/kg, ip up to 24 hrs by LC-MS analysis; type: ADME, organism-based; parameters: route intraperitoneal, dose 50 mg/kg, time <=24; conditions: in vivo; procedure, shortened: as §5

Row | pIC50 (C6 [3]) | pIC50 [4] | pIC50 [14] | pIC50 [15] | SMILES | pIC50 (C6 [1]) | pIC50 (BV-2 [2]) | further results
1 | 4.82 | 4.59 | 5.58 | 6.33 | O=C(NCCc1c[nH]c2ccccc12)c1ccccc1Nc1ccccc1 | 3.94 | < 4.00 | Ratio IC50 (Homo sapiens): 0.18; pEC50 [5]: < 4.00; inhibition (BV-2 [6]): Dose-dependent effect; inhibition (C6 [7]): Dose-dependent effect; Activity (BV-2 [8]): inactive; Activity (BV-2 [9]): 66%; Activity (BV-2 [10]): Active; Activity (BV-2 [11]): Active; Activity (C6 [12]): Active; Activity (BV-2 [13]): Active
2 | – | – | – | – | NCCc1c[nH]c2ccc(O)cc12 [SEROTONIN] | – | – | pEC50 [5]: 6.20
3 | – | – | < 4.40 | – | CN(c1ccccc1)c1ccccc1C(=O)NCCc1c[nH]c2ccccc12 | 4.54 | 5.10 | –
4 | – | – | < 4.40 | – | COc1ccc2[nH]cc(CCNC(=O)c3ccccc3Nc3cccc(Cl)c3C)c2c1 | 4.20 | < 4.00 | –
5 | – | – | 6.24 | 5.87 | O=C(NCCc1c[nH]c2ccc(Cl)cc12)c1ccccc1Nc1ccccc1 | 4.10 | 4.21 | Ratio IC50 (Homo sapiens): 2.31
6 | < 4.40 | < 4.40 | < 4.40 | < 4.40 | CNc1ccccc1C(=O)NCCc1c[nH]c2ccccc12 | < 4.00 | < 4.00 | –
7 | < 4.40 | 4.58 | < 4.40 | – | O=C(NCCc1c[nH]c2ccccc12)c1ccccc1O | < 4.00 | < 4.00 | –
8 | – | – | – | – | COc1ccc2[nH]cc(CCNC(C)=O)c2c1 [MELATONIN] | – | – | pEC50 [5]: < 4.40; Activity [16]: Toxic; half-life [17]: 32.4 min; Tmax [18]: 11.4 min; Cmax [19]: 1150 ng/mL
9 | < 4.40 | < 4.40 | 4.60 | < 4.40 | O=C(NCCc1c[nH]c2ccccc12)c1ccc(O)cc1O | < 4.00 | < 4.00 | –
10 | 5.12 | 4.70 | 5.56 | 4.41 | COc1ccc2[nH]cc(CCNC(=O)c3ccccc3Nc3ccccc3)c2c1 | 4.05 | < 4.00 | Ratio IC50 (Homo sapiens): 14
11 | – | – | 5.64 | – | Cc1cccc(Nc2ccccc2C(=O)NCCc2c[nH]c3ccccc23)c1C | 4.02 | 4.26 | –
12 | – | – | 4.84 | – | Cc1c(Cl)cccc1Nc1ccccc1C(=O)NCCc1c[nH]c2ccccc12 | 4.15 | 4.26 | –

From ChEMBL document CHEMBL4680229, “Design, synthesis and bioactivity study of N-salicyloyl tryptamine derivatives as multifunctional agents for the treatment of neuroinflammation” (Eur J Med Chem, 2020)
